Bioassay records as filed in PubChem BioAssay.
CAL PDZ FP-1: blocks peptide binding to the human CAL PDZ domain; Q9HD26; purified CAL PDZ, TMR-peptide fluorescence polarization, 1 h; inhibition, % at 24.9 µM; actives 0.92% (n = 300,000);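 active = mean inhibition of at least 30% with at least half of replicates also reaching 30%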;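 note: 0% = DMSO neutral control and 100% = excess unlabeled competitor peptide PRC23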
CAL PDZ FP-2: blocks peptide binding to human CAL PDZ domain; Q9HD26; purified CAL PDZ, TMR-peptide fluorescence polarization, 1 h; inhibition, % at 20 µM; actives 0.02% (n = 330,000); AID 504414;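 active = highest replicate inhibition of at least 40%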;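 note: plate controls were DMSO neutral control wells for no effect and unlabeled competitor peptide control wells for full effect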
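Material – purified CerCALP PDZ construct · Detection – FP readout, S and P plane fluorescence · Measure – percent inhibition from loss of millipolarization · Controls – unlabelled peptide for full inhibition, DMSO wells as neutral · Probe or stimulus – TMR-labelled reporter peptide T*-PRC34 bound in PDZ groove · Times – 1 h at RT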
dFosB act: mouse delta FosB homodimer activation | P13346 | purified delta FosB, TAMRA-CDK5 oligo fluorescence polarization; percent of positive-control signal above neutral wells | activation, % at 25 µM | actives 0.99% (n = 340,000) | AID 493131;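 active = mean activation above about 17%, with every replicate also reaching it, limit read from the data, passing the limit was not always enough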
C2C12 statin: suppression of simvastatin myotoxicity; actives 0.78% (n = 330,000); C2C12 myotubes + simvastatin, ATP luminescence, 48 h; scaled: DMSO 0, geranylgeraniol control 100; rescue of ATP level, % at 7.49 µM; AID 602340;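 active = mean ATP rescue above about 67%, or every replicate alone reaching that limit, limit read from the data, passing the limit was not always enough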;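 note: myotubes were challenged with 10 µM simvastatin during compound exposure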
CDK5 p35 inh: CDK5/p35 (human) kinase inhibition | Q00535+Q15078 | Recombinant CDK5/p35, ADP-Glo luminescence, 60 min | inhibition, % at 10 µM | actives 0.01% (n = 330,000) | AID 488839;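 active = highest replicate inhibition of at least 50% and at least 75% of replicates reaching 50%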;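 note: plate controls were DMSO neutral control for no effect and GW8510 at 10 µM for full effect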
Target sequence (Q00535 whole entry, looked up): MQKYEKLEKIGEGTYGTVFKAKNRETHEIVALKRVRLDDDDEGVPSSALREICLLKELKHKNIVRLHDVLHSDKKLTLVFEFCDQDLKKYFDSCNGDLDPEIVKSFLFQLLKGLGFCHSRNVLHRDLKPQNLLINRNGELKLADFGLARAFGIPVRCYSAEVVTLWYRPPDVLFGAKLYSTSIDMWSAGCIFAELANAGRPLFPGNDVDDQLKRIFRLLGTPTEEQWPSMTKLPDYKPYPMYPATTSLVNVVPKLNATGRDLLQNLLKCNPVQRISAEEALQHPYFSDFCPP
Target sequence (Q15078 whole entry, looked up): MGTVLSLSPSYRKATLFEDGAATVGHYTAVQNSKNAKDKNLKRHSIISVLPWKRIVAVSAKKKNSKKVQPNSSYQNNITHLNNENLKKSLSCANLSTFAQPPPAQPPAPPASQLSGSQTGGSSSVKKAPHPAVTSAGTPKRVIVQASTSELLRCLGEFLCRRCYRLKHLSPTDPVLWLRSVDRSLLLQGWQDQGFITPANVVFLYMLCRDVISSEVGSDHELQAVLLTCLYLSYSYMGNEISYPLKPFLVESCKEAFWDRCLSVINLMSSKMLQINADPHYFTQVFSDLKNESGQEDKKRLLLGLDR
S100A4 MyoIIA: inhibitors of human S100A4 binding to myosin IIA peptide. inhibition, % at 10.7 µM. actives 0.14% (n = 360,000). S100A4/TAMRA-MyoIIA peptide fluorescence polarization;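 active = mean inhibition of at least 70% across replicates, with every replicate also reaching that level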
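Test system: S100A4 monomer protein. Medium: HEPES buffer with Ca2+, pH 7.2. Reagent: fluorescent myosin IIA peptide, 5 nM. Compound dosing: single-point compound testing. Timing: 5 min between mix addition and reading. Benchmarks: DMSO neutral and TFP positive wells.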
* marks the source's active call; other numbers are inactive results. A selection: hits, their analogues and other compounds. The true share with any hit is near 2%.

For COc1ccccc1OCCCn1cc(C#N)c2ccccc21 the results were CAL PDZ FP-1 18, CAL PDZ FP-2 1, dFosB act -7, C2C12 statin -3 and CDK5 p35 inh 0.
`CCc1ccccc1NC(=O)CC1SCCNC1=O` (stereo unspecified) gave CAL PDZ FP-1 32*, CAL PDZ FP-2 -1, dFosB act 0, CDK5 p35 inh 1 and S100A4 MyoIIA 6.
C[C@H]1CN([C@@H](C)CO)S(=O)(=O)c2ccc(C#CC3CC3)cc2O[C@@H]1CN(C)C(=O)Nc1cc(F)ccc1F was read as C2C12 statin -14.
C#CCn1ccc(O)c(Cc2ccccc2)c1=O was read as CAL PDZ FP-1 29, CAL PDZ FP-2 -2, dFosB act -1, C2C12 statin 2, CDK5 p35 inh 1 and S100A4 MyoIIA -3.
For Cc1ccnc(SCC(=O)Nc2sccc2C#N)n1 the results were CAL PDZ FP-1 39*, CAL PDZ FP-2 0, dFosB act -4, C2C12 statin -2, CDK5 p35 inh -2 and S100A4 MyoIIA 6.
For O=C(N/N=C/c1ccncc1)c1cccc(NC(=O)c2ccccc2Cl)c1 the results were CAL PDZ FP-1 -2, CAL PDZ FP-2 -5, dFosB act -12, CDK5 p35 inh -3 and S100A4 MyoIIA -1.
CCOc1ccccc1NC(=O)Cn1nnc(C(=O)NCCc2ccc(OCC)c(OCC)c2)c1N was read as CAL PDZ FP-1 -2, CAL PDZ FP-2 -2, dFosB act 8, C2C12 statin -11 and S100A4 MyoIIA -3.
O=C(CSc1nc2ccccc2c(=O)n1CC1CCCO1)NCC1CCCO1 (stereo unspecified) was read as CAL PDZ FP-1 -6, CAL PDZ FP-2 -1, dFosB act 0, C2C12 statin -2, CDK5 p35 inh 2 and S100A4 MyoIIA 0.
Cc1noc(C)c1S(=O)(=O)N1CCN(S(=O)(=O)c2ccccc2C#N)CC1 was read as CAL PDZ FP-1 34*, CAL PDZ FP-2 -2, dFosB act 3, C2C12 statin -28, CDK5 p35 inh 0 and S100A4 MyoIIA 1.
Cc1cccc(NC(=O)c2onc3c2CCCC3)c1C was read as CAL PDZ FP-1 -4, CAL PDZ FP-2 -1, dFosB act 4, C2C12 statin 73* and CDK5 p35 inh 0.
Cc1ccc(NC(=O)N2CCN(c3ccccn3)CC2)cc1 was read as CAL PDZ FP-1 -4, CAL PDZ FP-2 -1, dFosB act -2, C2C12 statin 92*, CDK5 p35 inh -1 and S100A4 MyoIIA -1.
For CC(=O)C1=C(C)NC(=O)NC1c1cc(Br)ccc1OCC(N)=O (stereo unspecified) the results were CAL PDZ FP-1 0, CAL PDZ FP-2 -1, dFosB act -3 and CDK5 p35 inh 0.
For Nc1nonc1-n1nnc(C(=O)N/N=C/c2cc(Br)ccc2O)c1CNc1ccccc1 the results were CAL PDZ FP-1 -4, CAL PDZ FP-2 -1, dFosB act 52*, C2C12 statin 58, CDK5 p35 inh -1 and S100A4 MyoIIA 4.
CN(C(=O)CSc1cn(CC(=O)N2CCOCC2)c2ccccc12)c1ccccc1 was read as CAL PDZ FP-1 35*, CAL PDZ FP-2 -1, dFosB act -9, C2C12 statin -2, CDK5 p35 inh -1 and S100A4 MyoIIA -9.
`Cc1ccccc1NNC(=O)C(=O)NNc1ccccc1C` gave CAL PDZ FP-1 33*, CAL PDZ FP-2 -1, dFosB act 2, CDK5 p35 inh 2 and S100A4 MyoIIA -7.
For CC(C)[C@H](NS(=O)(=O)c1ccccc1)C(=O)OCC(=O)NC(=O)NC1CCCCC1 the results were CAL PDZ FP-1 4, CAL PDZ FP-2 0, dFosB act -10, C2C12 statin 114*, CDK5 p35 inh 1 and S100A4 MyoIIA 1.
Cc1c(C(=O)N2CCc3ccccc32)oc2c1C(=O)CC(C)(C)C2 was read as CAL PDZ FP-1 -4, CAL PDZ FP-2 -1, dFosB act -14, C2C12 statin 112* and CDK5 p35 inh 0.
